Measured values as given in the EternaBench riboswitch data.

Legend:
MS2 coat protein [1] = test: apparent Kd, MS2 coat protein; higher = weaker binding; RNA-MaP array; theophylline 2 mM where present
Summary of the method: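 SNAP-549-labelled MS2 coat protein, doubled from 0.7 or 1.5 nM to 3 µM, was titrated over designs transcribed by stalled E. coli RNA polymerase on Illumina sequencing-chip clusters. Titrations were run without and then with constant ligand in 100 mM Tris-HCl pH 7.5, 80 mM KCl, 4 mM MgCl2, BSA, DTT, yeast tRNA and Tween-20. The apparent Kd is the median of filtered per-cluster fits to green signal normalised to red-channel RNA signal and control-cluster median Fmax.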

MS2 coat protein [2] = test: apparent Kd, MS2 coat protein; higher = weaker binding; RNA-MaP array
Summary of the method: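 Apparent Kd is the median of per-cluster binding-curve fits for designed RNAs transcribed from sequenced DNA templates on an Illumina sequencing chip. The RNAs were incubated at room temperature with fluorescently labeled MS2 coat protein at 1.5 nM to 3 μM, with or without input ligand, and designs measured on fewer than 10 clusters were excluded.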

[3] = designed as: OFF switch for theophylline, no ligand
[4] = ligand present: theophylline, designed as: OFF switch for theophylline
[5] = designed as: ON switch for theophylline, no ligand
[6] = ligand present: theophylline, designed as: ON switch for theophylline
[7] = designed as: ON switch for flavin mononucleotide, no ligand
[8] = ligand present: flavin mononucleotide, designed as: ON switch for flavin mononucleotide
[9] = designed as: OFF switch for flavin mononucleotide, no ligand
[10] = ligand present: flavin mononucleotide, designed as: OFF switch for flavin mononucleotide

Sequence	apparent Kd (MS2 coat protein [2]; [7]) [nM]	apparent Kd (MS2 coat protein [2]; [8]) [nM]	apparent Kd (MS2 coat protein [2]; [9]) [nM]	apparent Kd (MS2 coat protein [2]; [10]) [nM]	further results
AAACUGGGUGUAAAAUAAAUAAUCACUGAUACCAGACUAUAGUAUGUCCCUUGGCAGCAGAAACAUGAGGAUCACCCAUGUAAUA					apparent Kd (MS2 coat protein [1]; [3]): 21.7 nM; apparent Kd (MS2 coat protein [1]; [4]): 21.3 nM
AGACAUGAGGAUCACCCAUGUAGUAUGGAUACCAGAUCCAGAUUUAUCCCUUGGCAGCUGUGGUACAGCGAUGGAUCGCUCCUAG					apparent Kd (MS2 coat protein [1]; [3]): 23.4 nM; apparent Kd (MS2 coat protein [1]; [4]): 27.8 nM
GUCAGUAGAACAGAUACCAGUCAAAAGCUGUGAUCUCAUAACAUGAGGAUCACCCAUGUUGACCCUUGGCAGCUGUGGGCGAGGG					apparent Kd (MS2 coat protein [1]; [3]): 19.6 nM; apparent Kd (MS2 coat protein [1]; [4]): 64.6 nM
AGCGACAUGCGUGAUACCAGCUACAUGAGGAUCACCCAUGUCAGUAGGAAACUGCUGUGUAGCCCUUGGCAGCACAGUGCAUGUC					apparent Kd (MS2 coat protein [1]; [3]): 34.9 nM; apparent Kd (MS2 coat protein [1]; [4]): 38.6 nM
AAUAAGCAGCUGCAAGGUGAUCCUGCAGAUACCAGCUAGGAAACUAGCCCUUGGCAGCUGCAACAUGAGGAUCACCCAUGUAAUA					apparent Kd (MS2 coat protein [1]; [3]): 34.8 nM; apparent Kd (MS2 coat protein [1]; [4]): 85.3 nM
AUUUUUCUAUCAGAUACCAGACAAUUUUAGACAUGAGGAUCACCCAUGUAUAGGGUGUUCGUCCCUUGGCAGCUGUUAAGUUUAA					apparent Kd (MS2 coat protein [1]; [5]): 190 nM; apparent Kd (MS2 coat protein [1]; [6]): 205 nM
UUUGAAAUAACAGAUACCAGCGUGUUAUAAAACAUGAGGAUCACCCAUGUAGUGAUCAAGCGCCCUUGGCAGCUGGUAUUUUAGG					apparent Kd (MS2 coat protein [1]; [5]): 85.4 nM; apparent Kd (MS2 coat protein [1]; [6]): 196 nM
AAGAAGUUUUGAUUUUUAUGAAGUAGUGAUACCAGUCAAGAAAGAGACCCUUGGCAGCGCAACAUGAGGAUCACCCAUGUAAGAA					apparent Kd (MS2 coat protein [1]; [3]): 25.4 nM; apparent Kd (MS2 coat protein [1]; [4]): 27.2 nM
GUGUUUGUGUGAGAUACCAGUGAGGCCACAUGAGGAUCACCCAUGUCCCUCACUCCGGCCCACCCUUGGCAGCUCUUAUAGUAGU					apparent Kd (MS2 coat protein [1]; [3]): 9.39 nM; apparent Kd (MS2 coat protein [1]; [4]): 38.4 nM
AAUUUUUACUCAGGAUAUUGGGAGAGCACGGGUUGUUCUCCCCACAUGAGGAUCACCCAUGUGAUCAAGAAGGGAGACGCAAAG	25.9	16.8			
UCGGACGGAGGAUAUACUAUGACUCCCACGGCAUGUUACGCACAUGAGGAUCACCCAUGUAGAAGGCCGCCUAA			4.27	7.41	
ACCUAAGCCACAGAUACCAGAGUAAUAGGCCAAUUUCAAAACAUGAGGAUCACCCAUGUACUCCCUUGGCAGCUGCGAAUCGAAA					apparent Kd (MS2 coat protein [2]; [3]): 10.9 nM; apparent Kd (MS2 coat protein [2]; [4]): 15.2 nM
CUCCUGGCAGGAUAUACAUGAGGAUCACCCAUGUUCCGAGCGUCCCAAACGACACGGUGUAGAAGGGCCAAGAU			12.8	17.3	
AAGCUACAUGAGGAUCACCCAUGUCUCACGUCACUAGGAUAUCUGAAGGUGACGAAGUUCAGAGAAGGAGUGCAUC	97.2	83.2			
AUCUCUGACUAAGGAUAUGCGGCAAAGAGCCUCUCAGAAAACAUGAGGAUCACCCAUGUAUGGACGCAGAAGGUAGUAGCCCAC	9.06	21.4			
AUAGAAAAUGUAAGGAUAUAUCGAAACAAUAAACGAAAGAAGGAACAUGAGGAUCACCCAUGUAAAGUAAUAAA			10.3	9.25	
ACGCGCUGGGCGGCCGCCACUCACCUGCCGUGGACAUUUCGAGGUCACAUGAGGAUCACCCAUGUGAGGACCGGGCCCUGUAGGC					apparent Kd (MS2 coat protein [2]; designed as: OFF switch for tryptophan, no ligand): 13.2 nM; apparent Kd (MS2 coat protein [2]; ligand present: tryptophan, designed as: OFF switch for tryptophan): 21.2 nM
GGAUCACAUGAGGAUCACCCAUGUAAAGACGAUACAGGAUAUGACAGAACACGCAUCGUUUCAGAAGGGUAUAGUG	66.9	47.6			

Sequence	apparent Kd (MS2 coat protein [2]; [7]) [nM]	apparent Kd (MS2 coat protein [2]; [8]) [nM]	apparent Kd (MS2 coat protein [2]; [9]) [nM]	apparent Kd (MS2 coat protein [2]; [10]) [nM]	further results
UAACCACAUGAGGAUCACCCAUGUCCCACAUUCGCAGGAUAUGGGUCACUGAGGUCACUACCAGAAGGGCGGAUGC	467	178			
ACAUGAGGAUCACCCAUGUUUGACUGGGCUUGCUCUCGCCGUAGAAGGUUUCAUUAAGUAGAGGAAAAGGAUAUACACUGGGCC			12.2	10.7	
GGAAGUAGAUGUCAGGAUAUCAAAAGCAUAACAUGAGGAUCACCCAUGUCCAAAAGGCAGAGAAUUGAGAAGGGACGUAGGUUACA	42.2	14.4			
GGUAGUACCGUAGGAUAUUCCGCUUACAUGAGGAUCACCCAUGUGGCUGGUAUUUCGUCAAAGAAGAAGAAGGACGUCUGCGCG			6.85	6.43	
AACCGACAUGAGGAUCACCCAUGUGAGGAUAUGUUCGAGCUGGCAGGACCACCCUGGGACAGAAGGCACGUGAA			11.2	17.7	
CACUUCAUAAUAGGAUAUCAUGGAUGACAUGAGGAUCACCCAUGUCCGCACUCUUCAACUACACGUGAGAAGGAUUCGCGGGUC	194	130			
UCAUCUGGGUCUUUGGUGCACAUGAGGAUCACCCAUGUAACUUAGGAUAUUAGUUAUGAUAUGAUUAAGAAGGAAGUCGCUAUU			15.2	16.9	
AUUACCCCAUGAGGAUAUCCAAUAAGGAGAGACAUGAGGAUCACCCAUGUCGACGGACGCAUACAGGAGAAGGCAUGGACUAGC	13.6	7.54			
GACGGCUCGACGGCCGCCACUCCCUCCGACUGAAGGCACAGUGGACAUGAGGAUCACCCAUGUCCGAGGACCGGGUCGAUCCUGG					apparent Kd (MS2 coat protein [2]; designed as: ON switch for tryptophan, no ligand): 17.7 nM; apparent Kd (MS2 coat protein [2]; ligand present: tryptophan, designed as: ON switch for tryptophan): 17.6 nM
UUUUUCCUGUAUAUCGGUACAUGAGGAUCACCCAUGUUCCCAGAGGAUAUUUGAUGGUGGGUAACAAAGAAGGCUGGCUACAGG	20.6	9.31			
UAUGCGUUUUCAGGAUAUGCACACAUGAGGAUCACCCAUGUAGGUCUGCGGCGGCAUCCUCCUUUGCAGAAGGGAAUCGCGCUU			44.1	71.6	
UUCCCUGCUUAGGAUAUCUAGACAAGACGGUCAAGAGAAGGAAGUACAUGAGGAUCACCCAUGUUUAGCAUGAA			10.5	14.2	
CGGAAGUGCAGCGCUUAAAGUACAUGAGGAUCACCCAUGUGAAAGGAUAUAUCGAAGUCAAAAUAAUAGAAGGUUCAGUGGGAU			22.6	21.1	
CGCUGCCGAAGAGGAUAUCCCACGACCCAAACUGGAGAAGGCUUUAGGUUUUGCCGACAUGAGGAUCACCCAUGUGUCAGUGCA			13.1	11.4	
CAUCAAAAGCUAGGAUAUACCUAGAGUACCGGAACAUGAGGAUCACCCAUGUUAGAGUGAUGCUGGUAGAAGGAGCUGGUAAAG	31.9	15.8			
CGCUCGCGGCGGAAGGAUAUGUCUAUCCGGACAUGAGGAUCACCCAUGUAUGGGUACUUGCUGCAACAGAAGGUCCGUAUUAUAUG	290	120			
UUUUUAUGGCAGACUACCGCACAUGAGGAUCACCCAUGUUACAGAAGGGACCACAUCCCACCUGGUCAGGAUAUGUAUACGCGG			9.07	6.77	
AACAAACACAUGAGGAUCACCCAUGUCCUUGAUAUAAUUACUCAGGAUAUCAUGUCCUCUCACCGUGAGAAGGGAGUCAAAACC	76.8	59.5			
